The species entered for series [1] is Rattus norvegicus. The experiment in a line: Inhibition of 5-LOX-mediated LTB4 production in arachidonic acid-stimulated RBL1 cells at 10 uM preincubated for 2 hrs followed by A23187 induction for 15 mins by LC/MS/MS analysis relative to control. The method, boiled down: (§1)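 RBL-1 cells grown in RPMI/10% FBS, plated 9 × 10⁵ cells/well, held 2 h at 37 °C, then given compound for 2 h (screen at 10 μM, then concentration–response in triplicate). Stimulation was 12 μM A23187 for 15 min. Supernatants were extracted with MeOH/0.01% BHT and LTB₄ quantified by UPLC-MS/MS in negative ion mode.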

Series [2] can be described thus: Change in total alpha-tubulin levels in human QBI293 cells at 1 uM after 4 hrs by ELISA relative to control. The following applies: qbi293, 4 h. (In general: ELISA stands for enzyme-linked immunosorbent assay.)
The nature of series [3]: Inhibition of 5-LOX-mediated LTB4 production in arachidonic acid-stimulated RBL1 cells preincubated for 2 hrs followed by A23187 induction for 15 mins by LC/MS/MS analysis. The conditions noted are these: Rattus norvegicus, RBL-1. The method, boiled down: as §1
The target of series [4] is T1, Cyclooxygenase (Rattus norvegicus, UniProt P35355+Q63921).
T1 sequence (P35355 whole entry): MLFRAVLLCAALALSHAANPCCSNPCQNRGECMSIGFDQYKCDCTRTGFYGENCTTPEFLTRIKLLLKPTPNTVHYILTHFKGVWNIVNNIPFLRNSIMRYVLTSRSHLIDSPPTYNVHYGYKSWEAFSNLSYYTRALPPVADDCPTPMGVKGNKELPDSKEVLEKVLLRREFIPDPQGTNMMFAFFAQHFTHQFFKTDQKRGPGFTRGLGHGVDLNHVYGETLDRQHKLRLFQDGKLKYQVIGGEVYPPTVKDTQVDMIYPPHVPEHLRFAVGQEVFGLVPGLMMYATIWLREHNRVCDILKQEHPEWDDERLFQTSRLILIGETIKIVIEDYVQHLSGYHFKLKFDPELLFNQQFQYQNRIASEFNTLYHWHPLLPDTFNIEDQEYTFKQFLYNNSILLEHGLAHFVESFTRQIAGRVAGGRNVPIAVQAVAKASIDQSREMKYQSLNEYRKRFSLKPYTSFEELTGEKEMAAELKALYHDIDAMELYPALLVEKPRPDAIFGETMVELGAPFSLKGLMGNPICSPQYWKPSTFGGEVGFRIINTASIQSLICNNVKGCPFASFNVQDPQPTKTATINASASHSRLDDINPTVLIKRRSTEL
T1 sequence (Q63921 whole entry): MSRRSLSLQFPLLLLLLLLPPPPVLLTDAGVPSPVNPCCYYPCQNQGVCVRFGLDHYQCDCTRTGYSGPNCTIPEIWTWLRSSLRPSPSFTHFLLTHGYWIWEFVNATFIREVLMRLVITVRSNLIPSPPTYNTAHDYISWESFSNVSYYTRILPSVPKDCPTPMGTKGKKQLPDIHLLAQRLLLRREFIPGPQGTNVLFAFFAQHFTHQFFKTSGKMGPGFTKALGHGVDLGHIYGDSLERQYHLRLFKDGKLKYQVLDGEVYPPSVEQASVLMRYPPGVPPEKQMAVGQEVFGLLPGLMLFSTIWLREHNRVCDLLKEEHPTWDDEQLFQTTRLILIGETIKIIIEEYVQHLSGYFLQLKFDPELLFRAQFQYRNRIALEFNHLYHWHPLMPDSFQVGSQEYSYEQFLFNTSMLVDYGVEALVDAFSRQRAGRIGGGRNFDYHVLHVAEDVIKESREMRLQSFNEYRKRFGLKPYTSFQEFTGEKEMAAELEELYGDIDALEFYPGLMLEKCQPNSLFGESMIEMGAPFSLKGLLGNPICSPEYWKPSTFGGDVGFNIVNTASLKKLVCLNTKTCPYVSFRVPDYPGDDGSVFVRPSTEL
The experiment in a line: Inhibition of COX-mediated PGD2/PGE2 production in arachidonic acid-stimulated RBL1 cells preincubated for 2 hrs followed by A23187 induction for 15 mins by LC/MS/MS analysis. Put shortly: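 RBL-1 cells in RPMI/10% FBS, 9 × 10⁵ cells/well, held 2 h, then exposed to compound for 2 h at multiple concentrations in triplicate. Stimulation was 12 μM A23187 for 15 min. Eicosanoids were extracted with MeOH/0.01% BHT, and PGD₂ plus PGE₂ measured by UPLC-MS/MS (negative ion, 351 > 315).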

On to `Cc1nc(Cl)n(-c2ccc(Cl)cc2)c1-c1c(F)ccc(Cl)c1F`, for which the inhibition (usually the share of the control response that was lost under treatment) in series [1] turned out to be 54%. In series [2], this compound returned an FC of 0.5.
In the case of `Fc1cccc(F)c1-c1cnc(Cl)n1-c1ccc(OC(F)(F)F)cc1`, the inhibition in series [1] was found to be 61%. In addition, the Activity entry in series [2] was “Non-Toxic”.
In series [1], `Fc1cccc(F)c1-c1cncn1-c1ccccc1Cl` came in with an inhibition below 10%. In series [2], the Activity result is “Non-Toxic”.
For `Fc1ccc(-c2c(Cl)ncn2-c2ccc(Cl)cc2)cc1`, in that order: 59% and “Non-Toxic”.
For `Fc1cc(Cl)ccc1-n1c(-c2c(F)cccc2F)cnc1Cl`, in that order: 49% and “Non-Toxic”.
For `Fc1cccc(F)c1-c1cncn1-c1ccc(OC(F)(F)F)cc1`, in that order: 55% and “Non-Toxic”.
The compound `Cc1cc(F)c(-c2c(Cl)nc(Cl)n2-c2ccc(Cl)cc2)c(F)c1` returned an inhibition in series [1] of 63%. In addition, in series [2], the FC came out at 0.7.
In series [1], `Fc1ccc(-c2cnc(Cl)n2-c2ccc(Cl)cc2)cc1` yielded an inhibition of 57%. In series [2], the Activity result is listed as “Non-Toxic”.
For `COc1ccc(-c2c(Cl)ncn2-c2ccc(Cl)cc2)cc1`, in that order: below 10% and “Non-Toxic”.
`Fc1ccc(F)c(-c2cncn2-c2ccc(OC(F)(F)F)cc2)c1F` came in with an inhibition in series [1] of 52%. Besides, in series [2], the FC was found to be 1.2.
The compound `Fc1cc(-n2c(-c3c(F)ccc(F)c3F)cnc2Cl)ccc1Cl` yielded an inhibition in series [1] of 58%. Further, the Activity result in series [2] was “Non-Toxic”.
For `Fc1cc(F)c(-c2c(Cl)ncn2-c2ccc(Cl)cc2)c(F)c1`, in that order: 46% and “Non-Toxic”.
The like results for `CC(C)Cc1ccc(C(C)C(=O)O)cc1` (configuration not stated) [IBUPROFEN] were, in that order, below 10% and “Non-Toxic”.
The like results for `Fc1cccc(F)c1-c1cnc(Cl)n1-c1ccccc1Cl` were, in that order, 38% and “Non-Toxic”.
Consider `Cc1nc(Cl)c(-c2c(F)cc(F)cc2F)n1-c1ccc(Cl)nc1`, for which the inhibition in series [1] worked out at 26%. Further, the Activity result in series [2] is “Non-Toxic”.
The like results for `Clc1ccc(-n2c(Cl)nc(Cl)c2-c2ccccc2)cc1` were, in that order, below 10% and “Non-Toxic”.
`COc1ccc(-n2cnc(Cl)c2-c2c(F)cc(F)cc2F)cc1` registered an inhibition in series [1] of 86%. The IC50 – broadly, the concentration that inhibits the measured activity by half – is 9.7 µM in series [3] and 2.4 µM in series [4]. Moreover, in series [2], the Activity result is reported as “Non-Toxic”.
In the case of `Cc1nc(Cl)n(-c2ccc(Cl)cc2)c1-c1c(F)cccc1F`, the inhibition in series [1] turned out to be 42%. The Activity entry in series [2] is recorded as “Non-Toxic”.
`Fc1cccc(F)c1-c1c(Cl)nc(Cl)n1-c1ccc(Cl)cc1`: the inhibition in series [1] worked out at 90%. The Activity result in series [2] is “Non-Toxic”.
For `COc1ccc(-n2cncc2-c2c(F)cc(F)cc2F)cc1`, in that order: 25% and “Non-Toxic”.
For `Fc1ccc(F)c(-c2cnc(Cl)n2-c2ccc(Cl)cc2)c1F`, in that order: 24% and “Non-Toxic”.
As for `Fc1cccc(F)c1-c1cncn1-c1ccccc1`, the inhibition in series [1] was below 10%. Also, the Activity result in series [2] is given as “Non-Toxic”.
For `COc1ccc(F)c(-c2c(Cl)ncn2-c2ccc(Cl)cc2)c1F`, the inhibition in series [1] was 91%. In series [2], this compound yielded an FC of 0.8.
Consider `Fc1cccc(F)c1-c1c(Cl)nc(Cl)n1-c1ccc(OC(F)(F)F)cc1`, for which, in series [1], the inhibition came to 81%. Moreover, in series [2], the Activity entry is recorded as “Non-Toxic”.
The like results for `Cc1cc(F)c(-c2cnc(Cl)n2-c2ccc(Cl)cc2)c(F)c1` were, in that order, 73% and “Non-Toxic”.
The like results for `Cc1nc(C)n(-c2ccc(Cl)cc2)c1-c1c(F)ccc(Cl)c1F` were, in that order, 51% and “Non-Toxic”.
In series [1], `Cc1cc(F)c(-c2cncn2-c2ccc(Cl)cc2)c(F)c1` displayed an inhibition of 84%. In series [2], the Activity entry was “Non-Toxic”.
For `Cc1nc(Cl)n(-c2ccc(Cl)cc2)c1-c1c(F)ccc(F)c1F`, in that order: 58% and “Non-Toxic”.
Consider `Fc1cccc(F)c1-c1c(Cl)nc(Cl)n1-c1ccccc1Cl`, for which the inhibition in series [1] turned out to be 21%. Moreover, the Activity result in series [2] is on record as “Non-Toxic”.
`Fc1cccc(F)c1-c1c(Cl)ncn1-c1ccc(OC(F)(F)F)cc1` gave an inhibition in series [1] of 78%. In series [2], the Activity entry is reported as “Non-Toxic”.
`Clc1ccc(-n2c(-c3ccccc3)cnc2Cl)cc1` registered an inhibition in series [1] of 52%. The FC in series [2] amounted to 1.2.
In the case of `Cc1ncn(-c2ccc(Cl)cc2)c1-c1c(F)cccc1F`, the inhibition in series [1] came to 44%. Also, the Activity entry in series [2] is “Non-Toxic”.
The like results for `Fc1ccc(F)c(-c2c(Cl)nc(Cl)n2-c2ccc(OC(F)(F)F)cc2)c1F` were, in that order, 56% and “Non-Toxic”.
The like results for `Clc1ccc(-n2cncc2-c2ccccc2)cc1` were, in that order, 16% and “Non-Toxic”.
The like results for `Fc1cc(F)c(-c2cncn2-c2ccc(Cl)cc2)c(F)c1` were, in that order, 24% and “Non-Toxic”.
The compound `COc1ccc(-c2cncn2-c2ccc(Cl)cc2)cc1` showed an inhibition in series [1] below 10%. Besides, the Activity result in series [2] is on record as “Non-Toxic”.
The like results for `Fc1cc(F)c(-c2cnc(Cl)n2-c2ccc(Cl)cc2)c(F)c1` were, in that order, 61% and “Non-Toxic”.
For `COc1ccc(F)c(-c2cnc(Cl)n2-c2ccc(Cl)cc2)c1F`, the inhibition in series [1] turned out to be 68%. This compound yielded an FC in series [2] of 0.6.
`Fc1cc(F)c(-c2c(Cl)nc(Cl)n2-c2ccc(Cl)cc2)c(F)c1` gave an inhibition in series [1] of 48%. For the same compound, in series [2], the Activity result was “Non-Toxic”.
For `Fc1ccc(F)c(-c2c(Cl)ncn2-c2ccc(OC(F)(F)F)cc2)c1F`, in that order: 85% and “Non-Toxic”.
With `Cc1ncc(-c2c(F)ccc(F)c2F)n1-c1ccc(Cl)cc1`, in series [1], the inhibition stood at 45%. Also, the FC in series [2] is listed as 0.9.
`Fc1cc(Cl)ccc1-n1cnc(Cl)c1-c1c(F)cccc1F` registered an inhibition in series [1] of 14%. For the same compound, in series [2], the Activity result is given as “Non-Toxic”.
The compound `Fc1ccc(Cl)c(F)c1-c1cnc(Cl)n1-c1ccc(Cl)cc1` returned an inhibition in series [1] of 88%. The compound also gave an FC in series [2] of 0.8.
Take `Fc1cc(F)c(-c2c(Cl)ncn2-c2ccc(Cl)nc2)c(F)c1`: the inhibition in series [1] was below 10%. In addition, the FC in series [2] is listed as 0.8.
For the compound `Fc1cccc(F)c1-c1c(Cl)ncn1-c1ccccc1Cl`, the inhibition in series [1] turned out to be 56%. The Activity entry in series [2] is recorded as “Non-Toxic”.
Turning to `Fc1ccc(F)c(-c2cnc(Cl)n2-c2ccc(OC(F)(F)F)cc2)c1F`, the inhibition in series [1] came to 80%. Also, in series [2], the Activity result is recorded as “Non-Toxic”.
For `COc1ccc(F)c(-c2cncn2-c2ccc(Cl)cc2)c1F`, in that order: 78% and “Non-Toxic”.
In turn, `Cc1ccc(F)c(-c2c(Cl)ncn2-c2ccc(Cl)cc2)c1F` returned an inhibition in series [1] of 78%. In addition, the FC in series [2] is reported as 0.8.
The compound `Cc1nc(Cl)c(-c2c(F)cc(F)cc2F)n1-c1ccc(Cl)cc1` yielded an inhibition in series [1] below 10%. The Activity result in series [2] is “Non-Toxic”.
The compound `Fc1ccc(F)c(-c2c(Cl)ncn2-c2ccc(Cl)cc2)c1` yielded an inhibition in series [1] of 69%. Besides, the Activity result in series [2] is listed as “Non-Toxic”.

The record behind these values is ChEMBL document CHEMBL4014332, “Multitargeted Imidazoles: Potential Therapeutic Leads for Alzheimer's and Other Neurodegenerative Diseases” (J Med Chem, 2017).
